Most compounds without a hit are left out; they make up all but 2.2% or so of the library.
FGF22 binding = binders of human FGF22 protein, primary screen, FGF22 synaptogenesis inhibitor project, biophysical, thermal shift, single point; Fibroblast growth factor 22 (Homo sapiens), Q9HCT0; activity (Tm shift, normalised), % at 9.99 µM; recombinant FGF22 thermal shift, SYPRO orange fluorescence; percent of sucrose octasulfate shift, DMSO zero; 340,000 compounds, 1.5% hits;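 active means mean Tm shift, scaled 0 neutral to 100 positive control, at about 1.3% or above, every replicate too, limit read from the data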
Target sequence (Q9HCT0 whole entry, looked up): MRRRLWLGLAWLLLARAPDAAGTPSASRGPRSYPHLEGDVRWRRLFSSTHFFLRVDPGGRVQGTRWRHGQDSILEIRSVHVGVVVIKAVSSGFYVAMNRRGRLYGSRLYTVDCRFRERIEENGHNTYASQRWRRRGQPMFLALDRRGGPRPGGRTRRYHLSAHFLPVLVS
NR2E3 ag-1 = inhibitors of NR2E3-RetCOR corepressor binding, primary screen, NR2E3 agonist project, biochemical, TR-FRET, GST-NR2E3, biotin-RetCOR | Photoreceptor-specific nuclear receptor (Homo sapiens), Q9Y5X4 | 1536-well | inhibition of corepressor binding, % at 4.78 µM | 320,000 compounds, 0.12% hits;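 active means percent inhibition above the cutoff of mean plus 3 SD of all tested compounds, set per screening campaign, cut at about 20% in these data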;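 further: 0% = DMSO wells and 100% = biotin wells as full block of FRET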
Target sequence (Q9Y5X4 whole entry, looked up): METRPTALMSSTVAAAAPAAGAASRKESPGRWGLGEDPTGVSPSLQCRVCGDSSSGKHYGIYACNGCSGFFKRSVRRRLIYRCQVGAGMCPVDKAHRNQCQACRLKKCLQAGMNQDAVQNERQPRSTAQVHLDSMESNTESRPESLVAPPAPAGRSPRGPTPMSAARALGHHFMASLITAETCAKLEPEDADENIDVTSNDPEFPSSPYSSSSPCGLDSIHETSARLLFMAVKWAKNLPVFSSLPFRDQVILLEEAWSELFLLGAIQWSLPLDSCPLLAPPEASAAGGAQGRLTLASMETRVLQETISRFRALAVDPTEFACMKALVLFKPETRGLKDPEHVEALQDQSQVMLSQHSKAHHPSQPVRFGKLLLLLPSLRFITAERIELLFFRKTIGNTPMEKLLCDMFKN
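Material: NR2E3–RetCOR corepressor complex | Quantity: 1.35 nM GST-tagged NR2E3 final | Schedule: 5 h at 4 °C | Replication: Singlicate compound wells | Reagent: RetCOR corepressor, biotinylated, 7 nM | Controls: Biotin wells as high control, 0.6% DMSO wells as low control | Signal: TR-FRET, Eu(K)-anti-GST donor, streptavidin-D2 acceptor, ex 340, em 617/671 nm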
Jurkat NFkB inh = inhibitors of induced NF-kB luciferase reporter, primary screen, TCR NF-kB activation inhibitor project, cell-based, luminescence, uHTS; Jurkat, PMA/ionomycin-induced NF-kB luciferase reporter; inhibition, % at 4 µM; 330,000 compounds, 0.53% hits; AID 435003, 2010; in the data active means inhibition above about 50%
697 NFkB inh = inhibitors of PMA/ionomycin-induced NF-kB reporter, 697 cells, primary screen, B-cell NF-kB inhibitor project, cell-based, luminescence, uHTS. 330,000 compounds, 0.33% hits. inhibition, % at 4 µM. 697 B-cell NF-kB luciferase reporter, 16 h; in the data active means inhibition above about 35%
miR122 inh = miR-122 Renilla sensor signal increase in Huh7, primary screen, miR-122 inhibitor project, cell-based, single point, plate reader. Huh7 miR-122 Renilla luciferase sensor, 48 h; neutral wells = 0, positive control = 100. activation (reporter increase), % at 12.5 µM. 340,000 compounds, 0.3% hits. AID 602342, 2012;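 active means mean replicate activation score at least 90 and every replicate individually at or above 90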;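 further: higher luciferase means less miR-122 activity so hits act as miR-122 inhibitors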
NR2E3 ag-2 = NR2E3 agonists in two-hybrid cells, primary screen, cell-based, luminescence, CHO-S, Gal4-NCOR/VP16-NR2E3; Photoreceptor-specific nuclear receptor (Homo sapiens), Q9Y5X4; luciferase; inhibition of corepressor binding, % at 3.98 µM; 360,000 compounds, 0.35% hits; AID 602229, 2012;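 active means inhibition above the mean of all tested compounds plus 3 SD, cut at about 70% in these data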;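 further: 0% = DMSO with NR2E3 transfected cells and 100% = cells lacking NR2E3 construct; higher means lower luciferase signal from less NR2E3 corepressor binding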
NR2E3 ag conf = NR2E3 agonist confirmation in cells, cell-based, luminescence, CHO-S two-hybrid. CHO-S mammalian two-hybrid NR2E3-NCOR, luciferase luminescence. 2,300 compounds, 51% hits. AID 624378, 2012. inhibition, % at 3.98 µM. shares compounds with NR2E3 ag-2;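 active means average inhibition above a cutoff equal to the mean inhibition of all tested compounds plus one SD, cut at about 70% in these data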;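 further: 0% = DMSO in NR2E3 cells and 100% = DMSO in cells lacking NR2E3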
GAL4-VP16 luc = GAL4-VP16 reporter modulators, confirmation, counter-screen for NR2E3 agonist project, cell-based, luminescence, CHO-S, high throughput | shares compounds with NR2E3 ag-2 | CHO-S GAL4-VP16 luciferase reporter | inhibition, % at 3.98 µM | 2,300 compounds, 29% hits;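 active means mean inhibition above a cutoff equal to the average over all tested compounds plus one standard deviation, cut at about 70% in these data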;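 further: luciferase from a UAS reporter driven by GAL4-VP16 transactivation; 0% = DMSO with VP16-transfected cells and 100% = DMSO with cells lacking VP16; higher means less reporter light so more repression of VP16 activity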
* marks the source's active call; other numbers are inactive results; . = no result given; [ ] = remark or other dose.

SMILES	FGF22 binding	NR2E3 ag-1	Jurkat NFkB inh	697 NFkB inh	miR122 inh	NR2E3 ag-2	NR2E3 ag conf	GAL4-VP16 luc
OC[C@H]1O[C@@H](n2cnc3c(Nc4ccccc4)ncnc32)[C@H](O)[C@@H]1O	0.1	4.7	-16.6	-15.4	2.3	-14.0	.	.
Cc1cc(C(=O)Nc2cccc3c2O[C@H](CN(C)Cc2ccc(C(F)(F)F)cc2)[C@@H](C)CN([C@@H](C)CO)C3=O)n(C)n1	0.0	.	.	.	82.5[16.7 µM]	.	.	.
CO[C@H]1CN(C)C(=O)c2cc(NC(=O)c3ccccc3)ccc2OC[C@@H](C)N(C(C)=O)C[C@H]1C	-0.4	.	.	.	-2.5[16.7 µM]	.	.	.
O=C(N/N=C/c1ccncc1)c1cc2ccccc2cc1O	0.0	.	4.4	12.6	3.0	-55.0	.	.
Cc1nc2ccc(NC(=O)c3cc(S(=O)(=O)N(C)c4ccccc4)ccc3Cl)cc2s1	.	0.5	.	.	.	80.0*	91.0*	80.4*
COc1cc2c(cc1OC)CN(CC(=O)Nc1ccc(F)cc1F)CC2	0.0	-6.4	3.5	6.7	.	-24.1	.	.
NC(=O)C1CCN(C(=O)CN(c2ccc3c(c2)OCCO3)S(=O)(=O)c2ccccc2)CC1	-0.2	-3.2	-10.1	-20.6	.	5.5	.	.
COc1ccc(CNC(=O)CSc2nnc3c(n2)[nH]c2ccc(OC)cc23)cc1	0.1	5.1	10.6	2.4	0.2	6.1	.	.
CCC(=O)c1ccc(OCC(=O)Nc2ccccc2N2CCOCC2)cc1	0.1	-1.1	-15.9	-4.8	.	1.3	.	.
Cc1cc(N/N=C/c2ccc(F)cc2)nc(-n2nc(C)cc2C)n1	-0.2	-0.9	3.5	-12.9	-15.2	94.4*	2.8	24.9
O=C(Nc1ccccc1)Nc1cc(OCC(F)(F)F)cc(OCC(F)(F)F)c1	43.6*	.	.	.	.	63.9	30.5	40.2
C[C@H]1CN([C@@H](C)CO)C(=O)Cc2cc(NC(=O)c3ccncc3)ccc2O[C@H]1CN(C)Cc1ccc(Cl)c(Cl)c1	-0.1	.	.	.	1.6[16.7 µM]	.	.	.
CC1Cc2cc(S(=O)(=O)NCCc3ccccc3)ccc2N1C(=O)C1CC1 (centres undefined)	-0.8	-1.4	17.8	-8.9	132.0*	49.9	71.3*	57.5
O=C(COC(=O)c1ccccc1C(=O)c1ccc(Cl)cc1)NCCc1ccccc1	0.2	-0.6	-4.3	-2.0	-1.4	-10.7	.	.
O=C(C[C@@H]1CC[C@H](NC(=O)Nc2ccc(C(F)(F)F)cc2)[C@@H](CO)O1)NCc1ccccn1	-0.1	.	.	.	.	.	.	.
COc1cccc(COc2ccccc2C2Nc3ccc(Br)cc3C(=O)N2NC(=O)c2ccncc2)c1 (centres undefined)	.	2.8	-8.5	5.3	5.4	48.0	64.8	30.2
CC(=O)N1c2ccc(S(=O)(=O)NCCC(=O)N(C)Cc3ccccc3)cc2CC1C (centres undefined)	-0.1	0.5	-8.4	18.1	9.9	-5.5	.	.
Cc1cc(Cl)ccc1OC(C)C(=O)Nc1ccc(S(=O)(=O)N2CCOCC2)cc1 (centres undefined)	-0.8	0.8	1.4	5.8	4.1	5.1	.	.
CNC(=S)NN=C(C)CCCC(C)=NNC(=S)NC	-0.2	.	.	.	8.1	48.2	-2.2	-7.5
c1ccc2[nH]c(CSc3nnc(-c4ccncc4)o3)nc2c1	.	0.2	-8.7	-3.9	-2.9	70.2*	-29.6	9.7
O=C(Nc1ccc(Br)cc1)c1ccc(F)c(S(=O)(=O)NCc2cccs2)c1	.	1.1	33.8	-15.5	.	82.6*	96.7*	82.3*
Cc1cc(C)c(S(=O)(=O)NC2CCN(Cc3ccccc3)CC2)c(C)c1	0.1	-1.0	9.4	25.3	9.0	-10.1	.	.
COc1ccccc1CN1[C@@H]2CN(C(=O)C3CC3)c3ccccc3[C@@H]2[C@@H]1CO	0.0	.	.	.	0.0[16.7 µM]	.	.	.
COc1ccc2cc(S(=O)(=O)NCc3cccnc3)ccc2c1	-0.3	3.9	3.9	-27.8	36.6	57.1	25.8	37.8
C/C=C/c1ccc2c(c1)O[C@H](CN(C)C(=O)Nc1cc(F)ccc1F)[C@@H](C)CN([C@H](C)CO)S2(=O)=O	-0.4	.	.	.	73.7[16.7 µM]	.	.	.
SMILES	FGF22 binding	NR2E3 ag-1	Jurkat NFkB inh	697 NFkB inh	miR122 inh	NR2E3 ag-2	NR2E3 ag conf	GAL4-VP16 luc
C[C@@H]1CN([C@H](C)CO)C(=O)c2cc(-c3ccccc3F)cnc2O[C@@H]1CN(C)C	0.1	.	.	.	-5.3[16.7 µM]	.	.	.
CCOC(=O)c1c(C)[nH]c(C(=O)N/N=C\c2ccccc2O)c1C	0.8	-0.9	.	.	1.8	3.2	.	.
COc1ccccc1NC(=S)NNC(=O)c1ccc(Cl)cc1Cl	.	2.9	-39.1	-42.4	-9.9	53.4	-130.9	-115.0
Nc1nc(N)nc(-c2cc(O)ccc2O)n1	-0.1	-1.1	35.7	9.6	6.7	76.4*	84.8*	55.5
CN(C)C(=O)CN1c2cccc3cccc(c23)S1(=O)=O	0.2	2.7	-1.3	5.2	-7.6	3.5	.	.
N#C[C@@H]1[C@@H](c2ccccc2-c2ccc(F)cc2)[C@H](CO)N1c1ncc(-c2ccccc2)s1	0.2	.	.	.	.	.	.	.
O=[N+]([O-])c1cc(CN2CCCC2)c2cccnc2c1O	.	-0.5	.	.	.	-5.4	.	.
COc1ccc(CNC(=O)c2cccc3c(-c4ccc(F)c(F)c4)coc23)cc1OC	.	.	.	.	-3.7	60.7	79.5*	47.6
O=C(C[C@@H]1CC[C@@H]2NC[C@@H](O)COC[C@H]2O1)NCc1ccc(Oc2ccccc2)cc1	0.0	.	.	.	0.7[16.7 µM]	.	.	.
Cc1noc(C)c1S(=O)(=O)Nc1ccc2c(c1)C(=O)N([C@H](C)CO)C[C@@H](C)[C@@H](CN(C)S(=O)(=O)c1ccc(F)cc1)OCCCC[C@H](C)O2	-0.1	.	.	.	5.1[16.7 µM]	.	.	.
O=C(CCN1C(=O)c2ccccc2C1=O)Nc1nc2ccccc2s1	-0.1	2.7	-17.5	-21.0	.	-60.6	.	.

Source: PubChem (several laboratories)
